Test results as given in ChEMBL document CHEMBL1156317, “Design and synthesis of conformationally constrained N,N-disubstituted 1,4-diazepanes as potent orexin receptor antagonists” (Bioorg Med Chem Lett, 2010).
pIC50, pKi: −log10 of the molar value.

Experiments:
Orexin receptor type 2 [1] = biological target: T1, Orexin receptor type 2 (Homo sapiens, UniProt O43614); assay: Binding affinity to OX2 receptor by radioligand displacement assay
T1 sequence (O43614 whole entry): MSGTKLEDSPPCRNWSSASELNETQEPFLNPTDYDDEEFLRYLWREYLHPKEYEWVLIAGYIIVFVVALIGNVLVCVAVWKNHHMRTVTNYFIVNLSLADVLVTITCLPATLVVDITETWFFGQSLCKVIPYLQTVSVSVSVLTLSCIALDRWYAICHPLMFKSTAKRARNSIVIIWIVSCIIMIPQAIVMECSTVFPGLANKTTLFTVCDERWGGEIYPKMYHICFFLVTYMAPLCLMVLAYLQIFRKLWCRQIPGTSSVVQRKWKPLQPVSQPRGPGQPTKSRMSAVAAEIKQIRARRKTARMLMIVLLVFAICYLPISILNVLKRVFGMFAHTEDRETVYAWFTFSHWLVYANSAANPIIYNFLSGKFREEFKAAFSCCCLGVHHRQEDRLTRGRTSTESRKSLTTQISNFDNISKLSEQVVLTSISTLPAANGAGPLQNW
How it was run: (§1)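 Displacement of a high-affinity radioligand bound to human orexin receptors. Values expressed as Ki.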

Orexin receptor type 2 [2] = biological target: T1, Orexin receptor type 2; assay: Antagonist activity at OX2 receptor assessed as inhibition of calcium flux by FLIPR assay; assay type: functional
How it was run: (§2)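 FLIPR assay on human orexin receptors, with calcium flux as the functional read-out of antagonism. Values expressed as IC50.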

[3] = biological target: T2, Orexin/Hypocretin receptor type 1 (Homo sapiens, UniProt O43613); assay: Antagonist activity at OX1 receptor assessed as inhibition of calcium flux by FLIPR assay; assay type: functional; how it was run: as §2
T2 sequence (O43613 whole entry): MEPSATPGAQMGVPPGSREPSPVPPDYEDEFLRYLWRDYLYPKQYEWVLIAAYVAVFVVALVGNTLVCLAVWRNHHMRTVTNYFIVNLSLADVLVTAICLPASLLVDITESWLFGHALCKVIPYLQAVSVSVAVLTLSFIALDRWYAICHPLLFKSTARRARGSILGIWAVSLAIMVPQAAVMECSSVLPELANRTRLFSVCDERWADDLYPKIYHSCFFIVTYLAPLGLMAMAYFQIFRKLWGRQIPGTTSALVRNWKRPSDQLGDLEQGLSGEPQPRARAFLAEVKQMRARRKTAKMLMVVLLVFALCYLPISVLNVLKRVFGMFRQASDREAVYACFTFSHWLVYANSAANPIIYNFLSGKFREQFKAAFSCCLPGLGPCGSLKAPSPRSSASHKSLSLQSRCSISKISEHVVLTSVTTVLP

[4] = biological target: T2, Orexin/Hypocretin receptor type 1; assay: Binding affinity to OX1 receptor by radioligand displacement assay; how it was run: as §1
[5] = Apparent permeability across pig LLC-PK1 cells; assay type: ADME, cell-based, Sus scrofa
[6] = Drug level in Sprague-Dawley rat CSF at 2 mg/kg, iv after 30 mins; assay type: ADME, organism-based; parameters: dose 2 mg/kg, route intravenous; conditions: cerebrospinal fluid, read-out: Drug uptake
How it was run: (§3)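 Rats aged seven to ten weeks, anesthetized with isoflurane (5% in oxygen to induce, 2% by nose cone to maintain), kept at 37 °C. Compound given by tail-vein infusion at 2 mg/kg over 30 min. At the end of infusion, CSF taken from the cisterna magna, then plasma by cardiac puncture, then the brain harvested. All samples frozen on dry ice and analysed for compound levels.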

[7] = AUC (0 to 24 hrs) in rat at 10 mg/kg, po and 2 mg/kg, iv; assay type: ADME, organism-based; conditions: plasma
How it was run: (§4)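 Rats dosed orally at 10 mpk in VitE-TPGS and intravenously at 2 mpk in DMSO.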

[8] = Protein binding in human; assay type: ADME, organism-based; conditions: in vivo, read-out: PB (converted)
[9] = Cmax in dog; assay type: ADME, organism-based, Canis lupus familiaris; conditions: in vivo
[10] = AUC (0 to 24 hrs) in dog; assay type: ADME, organism-based, Canis lupus familiaris; parameters: time < 24 hr; conditions: plasma
[11] = Clearance in rat at 10 mg/kg, po and 2 mg/kg, iv; assay type: ADME, organism-based; conditions: in vivo; how it was run: as §4
[12] = Cmax in rat at 10 mg/kg, po and 2 mg/kg, iv; assay type: ADME, organism-based; conditions: in vivo; how it was run: as §4
[13] = Protein binding in rat; assay type: ADME, organism-based; conditions: in vivo, read-out: PB (converted)
[14] = Half life in dog; assay type: ADME, organism-based, Canis lupus familiaris; conditions: in vivo
[15] = Drug level in Sprague-Dawley rat brain at 2 mg/kg, iv after 30 mins; assay type: ADME, organism-based; parameters: dose 2 mg/kg, route intravenous; conditions: read-out: Drug uptake; how it was run: as §3
[16] = Drug level in Sprague-Dawley rat plasma at 2 mg/kg, iv after 30 mins; assay type: ADME, organism-based; parameters: dose 2 mg/kg, route intravenous; how it was run: as §3
[17] = Clearance in dog; assay type: ADME, organism-based, Canis lupus familiaris; conditions: in vivo
[18] = Lipophilicity, log P of the compound; assay type: physicochemical; conditions: octanol/water
[19] = Oral bioavailability in dog; assay type: ADME, organism-based, Canis lupus familiaris; conditions: in vivo
[20] = Half life in rat at 10 mg/kg, po and 2 mg/kg, iv; assay type: ADME, organism-based; conditions: in vivo; how it was run: as §4
LLC-PK1 = assay: Ratio of permeability from basolateral to apical side over apical to basolateral side in pig LLC-PK1 cells expressing MDR1
[21] = Ratio of drug level in brain to plasma in Sprague-Dawley rat at 2 mg/kg, iv after 30 mins; assay type: ADME, organism-based; parameters: dose 2 mg/kg, route intravenous
How it was run: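 Male/female unspecified Sprague–Dawley rats, 7–10 weeks old, under isoflurane anaesthesia (5% induction, 2% maintenance via nose cone) on a 37 °C warming blanket; compound given by tail-vein infusion, 2 mg/kg over 30 min. At end of infusion CSF taken from cisterna magna, plasma by cardiac puncture, brain harvested; samples frozen on dry ice and compound levels measured to give brain/plasma ratio.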

[22] = Oral bioavailability in rat at 10 mg/kg; assay type: ADME, organism-based; conditions: in vivo; how it was run: as §4

SMILES: Cc1ccc(-n2nccn2)c(C(=O)N2CC3CC2CN(c2ncc4ccccc4n2)C3)c1 (stereo unspecified)
- pKi (Orexin receptor type 2 [1]): 7.96
- pIC50 (Orexin receptor type 2 [2]): 6.96
- pIC50 [3]: 7.11
- pKi [4]: 7.92

SMILES: Cc1ccc(-n2nccn2)c(C(=O)N2CC3CC(C2)N(c2ncc4ccccc4n2)C3)c1 (single isomer, unassigned; enantiomer A)
- pKi (Orexin receptor type 2 [1]): 6.81
- pIC50 (Orexin receptor type 2 [2]): 5.21
- pIC50 [3]: 5.60
- pKi [4]: 6.96

SMILES: Cc1ccc(-n2nccn2)c(C(=O)N2CCCN(c3ncc4cc(F)ccc4n3)CC2)c1
- pKi (Orexin receptor type 2 [1]): 9.70
- pIC50 (Orexin receptor type 2 [2]): 7.57
- pIC50 [3]: 7.44
- pKi [4]: 9.00

SMILES: Cc1ccc(-n2nccn2)c(C(=O)N2CCC3CC2CN3c2ncc3cc(F)ccc3n2)c1 (racemic)
- pKi (Orexin receptor type 2 [1]): 6.59
- pIC50 (Orexin receptor type 2 [2]): < 5.00
- pIC50 [3]: < 5.24
- pKi [4]: 6.06

SMILES: Cc1ccc(-n2nccn2)c(C(=O)N2CC3CC(C2)N(c2ncc4ccccc4n2)C3)c1 (single isomer, unassigned; enantiomer B)
- Papp [5]: 37 ×10⁻⁶ cm/s
- concentration at 0.5 h [6]: 60 nM
- AUC(0-t) [7]: 0.23 µM·h
- pKi (Orexin receptor type 2 [1]): 9.05
- fraction unbound [8]: 0.064
- Cmax [9]: 510 nM
- pIC50 (Orexin receptor type 2 [2]): 7.36
- AUC(0-t) at 24 h [10]: 0.49 µM·h
- pIC50 [3]: 7.62
- clearance [11]: 45 mL/min/kg
- Cmax [12]: 150 nM
- fraction unbound [13]: 0.073
- half-life [14]: 54 min
- concentration at 0.5 h [15]: 690 nM
- concentration at 0.5 h [16]: 835 nM
- clearance [17]: 24 mL/min/kg
- logP [18]: 2.6
- bioavailability [19]: 8%
- half-life [20]: 42 min
- pKi [4]: 9.15
- Ratio (LLC-PK1): 0.9
- Kp at 0.5 h [21]: 0.8
- bioavailability [22]: 2%

SMILES: Cc1ccc(-n2nccn2)c(C(=O)N2CC3CC2CCN3c2ncc3cc(F)ccc3n2)c1 (racemic)
- pKi (Orexin receptor type 2 [1]): 5.46
- pIC50 (Orexin receptor type 2 [2]): 5.43
- pIC50 [3]: 5.41
- pKi [4]: 5.77

SMILES: Cc1ccc(-n2nccn2)c(C(=O)N2CC3CC(C2)N(c2ncc4ccccc4n2)C3)c1 (racemic)
- pKi (Orexin receptor type 2 [1]): 8.44
- pIC50 (Orexin receptor type 2 [2]): 7.19
- pIC50 [3]: 7.38
- pKi [4]: 8.64

SMILES: Cc1ccc(-n2nccn2)c(C(=O)N2CCCN(c3ncc4ccccc4n3)CC2)c1
- concentration at 0.5 h [6]: 19 nM
- AUC(0-t) [7]: 0.19 µM·h
- fraction unbound [8]: 0.024
- Cmax [9]: 230 nM
- pIC50 (Orexin receptor type 2 [2]): 7.57
- AUC(0-t) at 24 h [10]: 0.44 µM·h
- pIC50 [3]: 7.54
- clearance [11]: 53 mL/min/kg
- Cmax [12]: 300 nM
- fraction unbound [13]: 0.029
- half-life [14]: 78 min
- concentration at 0.5 h [15]: 462 nM
- concentration at 0.5 h [16]: 664 nM
- clearance [17]: 12 mL/min/kg
- logP [18]: 2.91
- bioavailability [19]: 16%
- half-life [20]: 18 min
- Kp at 0.5 h [21]: 0.7
- bioavailability [22]: 2%
